# Reference: ChEMBL document CHEMBL4689842, “EUbOPEN Chemogenomics Library wave 1” (2021)
# Tested on: HEK-293T
# Experiment: Multiplex assay against HEK293T;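 for Population Tubulin-Different-Phenotype (%): share of the cells with healthy nuclei that show this phenotype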
# Type: toxicity, cell-based
# Conditions: human
# Summary of the method: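 Hoechst33342, BioTracker Green Microtubule Cytoskeleton Dye, MitoTracker Red and Annexin V Alexa Fluor 680 were added to live cells at seeding, and imaging on a CQ1 microscope at 37°C and 5% CO2 followed compound addition. Gating by CellPathfinder machine learning separated cells into Hoechst high-intensity objects or normal cells, then normal cells into healthy, pyknosed or fragmented nuclei, then pyknosed cells into mitotic or apoptotic. Per cents of healthy-nucleus cells are reported for the tubulin, mitochondrial-mass and membrane-permeability phenotypes.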
# [1] = 12 h, 1 µM, compound concentration 1 uM, replicate 1
# [2] = 12 h, 1 µM, compound concentration 1 uM, replicate 2
# [3] = 12 h, 10 µM, compound concentration 10 uM, replicate 1
# [4] = 12 h, 10 µM, compound concentration 10 uM, replicate 2
# [5] = 24 h, 1 µM, compound concentration 1 uM, replicate 1
# [6] = 24 h, 1 µM, compound concentration 1 uM, replicate 2
# [7] = 24 h, 10 µM, compound concentration 10 uM, replicate 1
# [8] = 24 h, 10 µM, compound concentration 10 uM, replicate 2
# [9] = 48 h, 1 µM, compound concentration 1 uM, replicate 1
# [10] = 48 h, 1 µM, compound concentration 1 uM, replicate 2
# [11] = 48 h, 10 µM, compound concentration 10 uM, replicate 1
# [12] = 48 h, 10 µM, compound concentration 10 uM, replicate 2
smiles,measurement,setting,value
CN(C)CC#Cc1ccc(OCCCc2sc(N3CCc4cccc(C(=O)Nc5nc6ccccc6s5)c4C3)nc2C(=O)O)c(F)c1 [A-1155463],Population Apoptotic (%),[1],33%
same,Population Fragmented Nuclei (%),[1],12%
same,Population Healthy Nuclei (%),[1],42%
same,Population Hoechst High Intensity Objects (%),[1],11%
same,Population Membrane Permeable-Phenotype (%),[1],2%
same,Population Mitochondria Different-Phenotype (%),[1],68%
same,Population Mitotic Cells (%),[1],66%
same,Population Normal (%),[1],88%
same,Population Pyknosed Nuclei (%),[1],45%
same,Population Tubulin-Different-Phenotype (%),[1],40%
same,Total Cell Count,[1],278
same,Population Apoptotic (%),[2],15%
same,Population Fragmented Nuclei (%),[2],4%
same,Population Healthy Nuclei (%),[2],44%
same,Population Hoechst High Intensity Objects (%),[2],3%
same,Population Membrane Permeable-Phenotype (%),[2],6%
same,Population Mitochondria Different-Phenotype (%),[2],17%
same,Population Mitotic Cells (%),[2],84%
same,Population Normal (%),[2],96%
same,Population Pyknosed Nuclei (%),[2],50%
same,Population Tubulin-Different-Phenotype (%),[2],17%
same,Total Cell Count,[2],177
same,Population Apoptotic (%),[3],40%
same,Population Fragmented Nuclei (%),[3],8%
same,Population Healthy Nuclei (%),[3],41%
same,Population Hoechst High Intensity Objects (%),[3],10%
same,Population Membrane Permeable-Phenotype (%),[3],13%
same,Population Mitochondria Different-Phenotype (%),[3],63%
same,Population Mitotic Cells (%),[3],59%
same,Population Normal (%),[3],89%
same,Population Pyknosed Nuclei (%),[3],49%
same,Population Tubulin-Different-Phenotype (%),[3],64%
same,Total Cell Count,[3],288
same,Population Apoptotic (%),[4],18%
same,Population Fragmented Nuclei (%),[4],20%
same,Population Healthy Nuclei (%),[4],39%
same,Population Hoechst High Intensity Objects (%),[4],7%
same,Population Membrane Permeable-Phenotype (%),[4],10%
same,Population Mitochondria Different-Phenotype (%),[4],17%
same,Population Mitotic Cells (%),[4],81%
same,Population Normal (%),[4],92%
same,Population Pyknosed Nuclei (%),[4],39%
same,Population Tubulin-Different-Phenotype (%),[4],26%
same,Total Cell Count,[4],263
same,Population Apoptotic (%),[5],48%
same,Population Fragmented Nuclei (%),[5],11%
same,Population Healthy Nuclei (%),[5],38%
same,Population Hoechst High Intensity Objects (%),[5],14%
same,Population Membrane Permeable-Phenotype (%),[5],4%
same,Population Mitochondria Different-Phenotype (%),[5],54%
same,Population Mitotic Cells (%),[5],51%
same,Population Normal (%),[5],85%
same,Population Pyknosed Nuclei (%),[5],50%
same,Population Tubulin-Different-Phenotype (%),[5],37%
same,Total Cell Count,[5],286
same,Population Apoptotic (%),[6],10%
same,Population Fragmented Nuclei (%),[6],4%
same,Population Healthy Nuclei (%),[6],56%
same,Population Hoechst High Intensity Objects (%),[6],2%
same,Population Membrane Permeable-Phenotype (%),[6],17%
same,Population Mitochondria Different-Phenotype (%),[6],7%
same,Population Mitotic Cells (%),[6],89%
same,Population Normal (%),[6],97%
same,Population Pyknosed Nuclei (%),[6],39%
same,Population Tubulin-Different-Phenotype (%),[6],24%
same,Total Cell Count,[6],220
same,Population Apoptotic (%),[7],42%
same,Population Fragmented Nuclei (%),[7],12%
same,Population Healthy Nuclei (%),[7],43%
same,Population Hoechst High Intensity Objects (%),[7],10%
same,Population Membrane Permeable-Phenotype (%),[7],14%
same,Population Mitochondria Different-Phenotype (%),[7],35%
same,Population Mitotic Cells (%),[7],57%
same,Population Normal (%),[7],89%
same,Population Pyknosed Nuclei (%),[7],44%
same,Population Tubulin-Different-Phenotype (%),[7],54%
same,Total Cell Count,[7],298
same,Population Apoptotic (%),[8],24%
same,Population Fragmented Nuclei (%),[8],19%
same,Population Healthy Nuclei (%),[8],52%
same,Population Hoechst High Intensity Objects (%),[8],3%
same,Population Membrane Permeable-Phenotype (%),[8],20%
same,Population Mitochondria Different-Phenotype (%),[8],13%
same,Population Mitotic Cells (%),[8],75%
same,Population Normal (%),[8],96%
same,Population Pyknosed Nuclei (%),[8],28%
same,Population Tubulin-Different-Phenotype (%),[8],48%
same,Total Cell Count,[8],287
same,Population Apoptotic (%),[9],33%
same,Population Fragmented Nuclei (%),[9],16%
same,Population Healthy Nuclei (%),[9],35%
same,Population Hoechst High Intensity Objects (%),[9],17%
same,Population Membrane Permeable-Phenotype (%),[9],9%
same,Population Mitochondria Different-Phenotype (%),[9],30%
same,Population Mitotic Cells (%),[9],66%
same,Population Normal (%),[9],82%
same,Population Pyknosed Nuclei (%),[9],48%
same,Population Tubulin-Different-Phenotype (%),[9],37%
same,Total Cell Count,[9],322
same,Population Apoptotic (%),[10],5%
same,Population Fragmented Nuclei (%),[10],7%
same,Population Healthy Nuclei (%),[10],78%
same,Population Hoechst High Intensity Objects (%),[10],4%
same,Population Membrane Permeable-Phenotype (%),[10],19%
same,Population Mitochondria Different-Phenotype (%),[10],4%
same,Population Mitotic Cells (%),[10],94%
same,Population Normal (%),[10],95%
same,Population Pyknosed Nuclei (%),[10],13%
same,Population Tubulin-Different-Phenotype (%),[10],26%
same,Total Cell Count,[10],397
same,Population Apoptotic (%),[11],40%
same,Population Fragmented Nuclei (%),[11],15%
same,Population Healthy Nuclei (%),[11],56%
same,Population Hoechst High Intensity Objects (%),[11],11%
same,Population Membrane Permeable-Phenotype (%),[11],30%
same,Population Mitochondria Different-Phenotype (%),[11],13%
same,Population Mitotic Cells (%),[11],59%
same,Population Normal (%),[11],88%
same,Population Pyknosed Nuclei (%),[11],28%
same,Population Tubulin-Different-Phenotype (%),[11],52%
same,Total Cell Count,[11],390
same,Population Apoptotic (%),[12],8%
same,Population Healthy Nuclei (%),[12],65%
same,Population Hoechst High Intensity Objects (%),[12],3%
same,Population Membrane Permeable-Phenotype (%),[12],43%
same,Population Mitochondria Different-Phenotype (%),[12],2%
same,Population Mitotic Cells (%),[12],91%
same,Population Normal (%),[12],96%
same,Population Pyknosed Nuclei (%),[12],19%
same,Population Tubulin-Different-Phenotype (%),[12],48%
same,Total Cell Count,[12],365
